Assay results as given in BindingDB's records for doi:10.1016/j.bmcl.2004.04.085 (Merck Sharp & Dohme Research Laboratories, 2004).

Legend:
[1] = molecular target: T1, Gamma-aminobutyric acid receptor subunit alpha-3/beta-3/gamma-2 (Homo sapiens, UniProt P34903+P18507+P28472); test: In vitro binding affinity against Gamma-aminobutyric acid A receptor, alpha 3 expressed in L(tk) cells by displacement of [3H]Ro-151788
T1 sequence (P34903 whole entry): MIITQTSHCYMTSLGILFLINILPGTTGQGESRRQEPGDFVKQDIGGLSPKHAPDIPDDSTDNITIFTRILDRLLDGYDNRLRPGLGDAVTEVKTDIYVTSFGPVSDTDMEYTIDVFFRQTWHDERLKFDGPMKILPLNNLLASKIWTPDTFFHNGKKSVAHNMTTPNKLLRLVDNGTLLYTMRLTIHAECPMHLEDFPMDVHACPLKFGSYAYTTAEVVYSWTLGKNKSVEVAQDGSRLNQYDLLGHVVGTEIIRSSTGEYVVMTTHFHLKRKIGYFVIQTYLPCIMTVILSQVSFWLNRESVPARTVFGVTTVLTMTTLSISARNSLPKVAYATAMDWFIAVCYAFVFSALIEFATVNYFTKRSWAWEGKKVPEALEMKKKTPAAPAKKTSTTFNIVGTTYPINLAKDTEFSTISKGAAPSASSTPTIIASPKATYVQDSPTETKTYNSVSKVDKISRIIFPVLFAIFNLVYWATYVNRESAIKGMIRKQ
T1 sequence (P18507 whole entry): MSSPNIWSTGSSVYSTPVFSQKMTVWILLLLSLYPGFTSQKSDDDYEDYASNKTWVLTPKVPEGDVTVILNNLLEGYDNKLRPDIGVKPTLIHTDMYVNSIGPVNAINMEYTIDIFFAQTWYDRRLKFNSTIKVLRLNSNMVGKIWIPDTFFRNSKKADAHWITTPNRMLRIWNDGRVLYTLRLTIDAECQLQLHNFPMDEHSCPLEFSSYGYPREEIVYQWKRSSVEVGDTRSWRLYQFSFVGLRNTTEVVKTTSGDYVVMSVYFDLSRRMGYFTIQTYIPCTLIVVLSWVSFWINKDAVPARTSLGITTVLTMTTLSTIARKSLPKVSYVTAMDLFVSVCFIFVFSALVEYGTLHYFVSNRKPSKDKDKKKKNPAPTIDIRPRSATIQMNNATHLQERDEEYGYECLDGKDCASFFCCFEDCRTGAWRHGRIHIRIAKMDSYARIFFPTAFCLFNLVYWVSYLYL
T1 sequence (P28472 whole entry): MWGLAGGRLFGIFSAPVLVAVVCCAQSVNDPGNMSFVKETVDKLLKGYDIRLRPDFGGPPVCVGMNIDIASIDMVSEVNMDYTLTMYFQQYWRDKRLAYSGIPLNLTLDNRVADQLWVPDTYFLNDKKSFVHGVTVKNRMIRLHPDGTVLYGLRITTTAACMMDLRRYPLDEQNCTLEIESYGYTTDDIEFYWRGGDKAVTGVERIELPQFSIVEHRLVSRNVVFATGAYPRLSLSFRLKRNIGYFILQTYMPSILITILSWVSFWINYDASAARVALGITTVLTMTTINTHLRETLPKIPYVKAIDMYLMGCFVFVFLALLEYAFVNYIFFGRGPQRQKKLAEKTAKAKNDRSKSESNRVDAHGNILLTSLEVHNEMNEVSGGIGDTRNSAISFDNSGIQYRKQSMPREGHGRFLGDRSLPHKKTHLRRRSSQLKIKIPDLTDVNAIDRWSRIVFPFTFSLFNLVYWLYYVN
Outline: (§1)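 Binding to cloned human α1β3γ2, α2β3γ2 or α3β3γ2 receptors stably expressed in L(tk-) cells, measured as displacement of [3H]Ro15-1788; means ± SEM, n = 3-7.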

[2] = molecular target: T2, Gamma-aminobutyric acid receptor subunit alpha-1/beta-3/gamma-2 (Homo sapiens, UniProt P14867+P18507+P28472); test: In vitro binding affinity against gamma-aminobutyric acid A receptor, alpha 1 expressed in L(tk) cells by displacement of [3H]Ro-151788; outline: as §1
T2 sequence (P14867 whole entry): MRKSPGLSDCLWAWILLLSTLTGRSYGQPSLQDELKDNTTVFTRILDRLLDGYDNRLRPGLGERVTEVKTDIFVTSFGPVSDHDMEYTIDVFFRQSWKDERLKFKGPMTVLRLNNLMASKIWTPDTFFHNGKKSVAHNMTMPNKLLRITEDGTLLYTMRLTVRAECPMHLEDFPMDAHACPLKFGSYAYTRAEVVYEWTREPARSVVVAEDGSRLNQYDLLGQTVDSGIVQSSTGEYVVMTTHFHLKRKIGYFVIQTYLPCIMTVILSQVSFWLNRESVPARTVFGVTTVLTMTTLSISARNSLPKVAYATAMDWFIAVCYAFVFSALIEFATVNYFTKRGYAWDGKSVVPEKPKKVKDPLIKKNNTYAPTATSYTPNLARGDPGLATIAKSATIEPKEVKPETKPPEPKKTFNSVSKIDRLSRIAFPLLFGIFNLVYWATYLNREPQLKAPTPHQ
T2 sequence (P18507 whole entry): T1 sequence (P18507 whole entry)
T2 sequence (P28472 whole entry): T1 sequence (P28472 whole entry)

[3] = molecular target: T1, Gamma-aminobutyric acid receptor subunit alpha-3/beta-3/gamma-2; test: In vitro displacement of [3H]Ro-151788 from human GABA-A receptor alpha-3-beta-3-gamma-2 subunits expressed in L(tk-) cells; outline: as §1

Structure (SMILES)	Ki [1] [nM]	Ki [2] [nM]	Ki [3] [nM]
O=c1c2c([nH]n1-c1ccc(Cl)cc1)C1CCCC1N=C2 (stereo not drawn) [2-(4-Chloro-phenyl)-2,5a,6,7,8,8a-hexahydro-5H-cyclopenta[b]pyrazolo[3,4-d]pyridin-3-one]	1.1		
O=c1c2c([nH]n1-c1ccc(Cl)cc1)C1CCCCCC1N=C2 (stereo not drawn) [2-(4-Chloro-phenyl)-2,5a,6,7,8,9,10,10a-octahydro-5H-1,2,5-triaza-cyclohepta[e]inden-3-one]		1.1	
O=c1c2c([nH]n1-c1ccc(Cl)cc1)C1CN(CC3CC3)CCC1N=C2 (stereo not drawn) [2-(4-Chloro-phenyl)-8-cyclopropylmethyl-2,5,5a,6,7,8,9,9a-octahydro-pyrazolo[4,3-c][1,6]naphthyridin-3-one]	7.5		
O=c1c2cnc3c(c2[nH]n1-c1ccc(OC2CC2)cc1)CCCC3 [2-(4-Cyclopropoxy-phenyl)-2,5,6,7,8,9-hexahydro-pyrazolo[4,3-c]quinolin-3-one]		1.1	2.2
O=c1c2cnc3c(c2[nH]n1-c1ccc(OC(F)F)cc1)CCCC3 [2-(4-Difluoromethoxy-phenyl)-2,5,6,7,8,9-hexahydro-pyrazolo[4,3-c]quinolin-3-one]	2.3	1	
O=c1c2cnc3c(c2[nH]n1-c1ccc(OC(F)(F)F)cc1)CCCC3 [2-(4-Trifluoromethoxy-phenyl)-2,5,6,7,8,9-hexahydro-pyrazolo[4,3-c]quinolin-3-one]		7.3	
